{"data": "Published values from different studies", "read-out": "thermal stability", "method": "DSF", "DCLK1": "Serine/threonine-protein kinase DCLK1 (DCLK1, Homo sapiens, UniProt O15075)", "SIRT2": "NAD-dependent protein deacetylase sirtuin-2 (SIRT2, Homo sapiens, UniProt Q8IXJ6)", "lecA": "PA-I galactophilic lectin (lecA, Pseudomonas aeruginosa, UniProt Q05097)", "GAK": "Cyclin-G-associated kinase (GAK, Homo sapiens, UniProt O14976)"}
{"SMILES": "Cn1c2c(c3ccc(Cl)c(Cl)c31)C(C#N)C(C)(C)NC2=O (centres unmarked)", "target": "DCLK1", "setting": "10 µM", "ΔTm": "0.4 °C"}
{"SMILES": "Cc1ccc(Cn2cc(COc3cccc(Cc4cnc(NC(=O)CSc5nc(C)cc(C)n5)s4)c3)nn2)cc1", "target": "SIRT2", "setting": "25 µM", "ΔTm": "5.35 °C"}
{"SMILES": "Cn1c2c(c3ccc(Cl)c(Cl)c31)C(C#N)C1(CCCC1)NC2=O (centres unmarked)", "target": "DCLK1", "setting": "10 µM", "ΔTm": "0 °C"}
{"SMILES": "O=C(c1ccccc1)c1ccc(O)c(O)c1", "target": "lecA", "setting": "4 mM", "ΔTm": "0.4 °C"}
{"SMILES": "FC(F)(F)c1ccc2nccc(Nc3cccc(I)c3)c2c1", "target": "GAK", "setting": "10 µM", "ΔTm": "2.6 °C"}
{"SMILES": "COCCn1cc(COc2cccc(Cc3cnc(NC(=O)CSc4nc(-c5ccccc5)cc(-c5ccccc5)n4)s3)c2)nn1", "target": "SIRT2", "setting": "25 µM", "ΔTm": "1.4 °C"}
{"SMILES": "Cc1ccc(O)c(O)c1", "target": "lecA", "setting": "4 mM", "ΔTm": "-11 °C"}
{"SMILES": "COc1ccc2nccc(Nc3cc(OC)c(OC)c(OC)c3)c2c1", "target": "GAK", "setting": "10 µM", "ΔTm": "6 °C"}
